HMGR II inh = inhibitors of class II HMG-CoA reductase from Enterococcus faecalis; purified E. faecalis HMGR, NADPH absorbance 340 nm kinetic; inhibition, % at 10 µM; 0.41% of 190,000 active; AID 1066;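 active = inhibition above a set limit, the median over all tested compounds plus 3 SD, cut at about 9.5% in these data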;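 note: enzyme runs in reverse so mevalonate oxidation gives rising NADPH absorbance; 0% = complete reaction with DMSO and 100% = background rate lacking mevalonate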
RAM inhibit = yeast RAM network inhibition | AID 868 | inhibition, % at 50 µM | 1.8% of 190,000 active | S. cerevisiae dse1pr::URA3 reporter, 5-FOA growth OD615, 2 d; analog-sensitive cbk1-as2 kinase mutant strain;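 active = inhibition above a set limit, 3 SD over mean compound inhibition, cut at about 8.4% in these data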;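 note: 0% = DMSO-only wells with no growth and 100% = 10 µM 1-NA-PP1 full growth; inhibition rescues growth on 5-FOA so higher OD means more RAM inhibition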
INS promoter inh = TRM-6 insulin promoter activity inhibition. 0.9% of 130,000 active. AID 1273. inhibition, % at 2 µM. TRM-6 cells (human fetal islet line), insulin promoter-eGFP reporter, imaging; reporter expression induced with tamoxifen;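 active = inhibition above the mean plus 3 SD, with well images judged a real hit on visual review, cut at about 60% in these data, passing the limit was not always enough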
Yeast growth inh = chemicals that inhibit yeast BB579 growth in restrictive medium (lifespan-shortening candidates). S. cerevisiae BB579 growth, OD615, 48 h. inhibition, % at 10 µM. 0.51% of 140,000 active. AID 804;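 active = inhibition above a set limit, 3 SD over the mean compound inhibition, cut at about 44% in these data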
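Test system: Saccharomyces cerevisiae DeaD strain BB579, replicative lifespan model yeast | Buffer or medium: Restrictive CSMM-D medium | Doses: One dose, 10 µM compound with 0.25% DMSO | Incubation: 48 h exposure, 30 °C | Detection: Culture absorbance at 615 nm | Control set: Amphotericin B at 10 µg/mL as positive control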
Yeast life ext = extends the lifespan of yeast | inhibition of the nicotinamide effect, % at 10 µM | 0.68% of 130,000 active | S. cerevisiae growth with nicotinamide, OD615; deaD strain in restrictive glucose medium;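 active = inhibition above a set limit, placed 3 SD over the median of all compounds, cut at about 26% in these data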;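 note: 0% = nicotinamide-treated wells and 100% = cells grown without nicotinamide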
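Assay system: engineered S. cerevisiae DeaD replicative-lifespan strain, galactose-grown log-phase cells; Buffer or medium: CSMM-D glucose medium, restrictive; Probe or stimulus: nicotinamide 1.5 mM; Compound: single dose 10 µM compound, 0.25% DMSO; Schedule: 4 h preincubation then 48 h treatment at 30 °C; Technique: OD615 measurement.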
RAM 5-FOA = RAM network inhibition, efflux-deficient strain; S. cerevisiae efflux-deficient reporter strain, 5-FOA growth OD615, 2 days; shares compounds with RAM inhibit; 1,200 tested, under 10 active; max inhibition, %; call rule not given here;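 note: plate controls were vehicle for no effect and reference inhibitor for full effect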
* marks the source's active call; other numbers are inactive results; . = no result given. Only some compounds are listed: those with a hit (about 3.7% of all), similar ones and a draw of the others.

SMILES | HMGR II inh | RAM inhibit | INS promoter inh | Yeast growth inh | Yeast life ext | RAM 5-FOA
CSc1ccccc1-c1nnc(-c2ccc(C)cc2)o1 | -5 | 14* | 33 | -55 | -8 | 1
COc1ccc(NC(=O)c2c(C(F)(F)F)nn(C)c2SCc2ccccc2Cl)cc1 | 1 | 1 | . | -64 | 25 | .
Cc1ccccc1NS(=O)(=O)c1cc(C(=O)NCCSC2CCCCC2)ccc1C | 0 | 13* | . | -26 | -16 | 3
Cc1[nH][nH]c(=O)c1C(c1ccc(-c2ccc(Cl)c(C(=O)O)c2)o1)c1c(C)[nH][nH]c1=O | 7 | 2 | . | . | . | .
Cc1cc(CSc2ccccc2)ccc1NC(=O)c1ccc(Br)cc1 | -1 | 4 | . | -9 | 6 | .
CC(C)CCC(C)N=Cc1c(O)n(Cc2ccccc2)c(=O)c2ccccc12 (stereo not given) | 0 | 17* | 46 | -83 | 17 | 6
O=C(CSc1ccccc1)N(c1ccc(Br)cc1)c1nccs1 | 5 | 12* | -21 | -31 | 7 | 1
CCOc1cc(C2NN=C(c3ccccc3)S2)ccc1OCc1ccccc1Cl (stereo not given) | 3 | 13* | . | -60 | -25 | 4
Cc1cccc(OCC(=O)O/N=C(\N)Cc2ccc([N+](=O)[O-])cc2)c1 | 1 | 18* | . | . | . | 2
CCCc1cc(C(=O)OC)c(NC(=O)c2cc(C)on2)s1 | 0 | 12* | 6 | -23 | . | 2
CCCCN(CCCC)S(=O)(=O)c1ccc(NS(=O)(=O)c2ccc(NC(C)=O)cc2)cc1 | -2 | 17* | 4 | -65 | 4 | 2
CN(/N=C/c1ccc2c(c1)OCO2)c1ccccc1 | 0 | 4 | -11 | -47 | -10 | .
CCc1ccc(-n2c(=O)c3c(C)c(C(=O)N(C)C)sc3n(CC(=O)NCc3ccco3)c2=O)cc1 | -1 | 1 | . | -23 | -22 | .
Cc1ccc(S(=O)(=O)c2c(CO)c(-c3ccccc3)nn2C)cc1 | -1 | 14* | . | . | . | 4
CC[n+]1c(/C=C/Nc2ccccc2)sc2ccccc21 | -2 | 0 | . | -9 | 5 | .
CCSC1=N/C(=C/c2ccsc2)C(=O)N1c1ccccc1 | -8 | 12* | 27 | -29 | 0 | 3
CCOC(=O)c1cc(C#N)c(Oc2ccccc2)nc1-c1ccccc1 | -2 | 12* | 6 | -6 | -2 | 6
COc1ccc(-c2noc(CCC(=O)N3CCN(c4cc(C)ccc4C)CC3)n2)cc1 | -1 | 4 | -18 | -25 | -17 | .
CCCc1nc2c(sc3nc4c(cc32)COC(C)(C)C4)c(=O)o1 | -3 | 2 | . | . | . | .
COc1ccc(-c2nc3ccccc3c(=O)n2CCOc2ccc(C)cc2C)cc1 | -1 | 15* | . | -26 | 7 | 6
Cc1cc(C=C2C(=O)c3ccccc3C2=O)c(C)n1-c1ccc(C(=O)O)cc1 | -1 | 5 | . | . | . | .
O=C(O)c1ccc(Br)cn1 | -1 | 0 | 53 | . | . | .
Cc1ccc(C(=O)NCCSCc2ccc(Cl)cc2Cl)cc1[N+](=O)[O-] | -2 | 14* | 0 | -39 | 2 | 1
Nc1nc(-c2ccccc2)c(N=Nc2cccnc2)s1 | 3 | 13* | . | . | . | 2
O=C(NCCCn1ccnc1)c1ccc(S(=O)(=O)N2CCOCC2)cc1 | -18 | 2 | . | . | . | .
SMILES | HMGR II inh | RAM inhibit | INS promoter inh | Yeast growth inh | Yeast life ext | RAM 5-FOA
C#Cc1ccc(C(=O)Nc2ccc(N3CCC(C)CC3)c(C(N)=O)c2)cc1 | -6 | 4 | 8 | . | . | .
N#CC(C(=O)OC1CCCCC1)c1nc2ccccc2nc1N1CCOCC1 (stereo not given) | -7 | 3 | -38 | -27 | 7 | .
CCN(CC)c1ccc(C(=O)O)cc1 | -1 | 1 | . | -14 | 2 | .
Cc1[nH]c2ccccc2c1C(=O)CSc1nc2ccccc2c(=O)n1CCCN1CCOCC1 | -2 | 3 | -24 | -37 | -20 | .
COc1cc(S(=O)(=O)NCc2ccccn2)c(OC)cc1Cl | -6 | 0 | 6 | -17 | . | .
CCCC(=O)Nc1ccc(Cc2ccc(NC(=O)CCC)c(C(=O)O)c2)cc1C(=O)O | -3 | 3 | 8 | . | . | .
COc1ccc(-c2nc3ccccc3c(=O)n2CCOc2ccccc2C)cc1 | -1 | 21* | . | -55 | 11 | 7
O=C(NCC(c1ccco1)N1CCCCC1)c1ccc2c(c1)S(=O)(=O)c1ccccc1C2=O (stereo not given) | -3 | -1 | 21 | . | . | .
O=C(/C=C/c1ccc(Cl)cc1Cl)NCCSCc1ccccc1 | -3 | 16* | 9 | -38 | -2 | 4
O/N=C/c1cc(Br)ccc1OCc1ccc(F)cc1 | . | . | -19 | . | . | .
C(=N\N(c1ccccc1)c1ccccc1)/c1ccc2c(c1)OCO2 | -1 | 14* | 14 | -41 | -16 | 7
CC(=O)c1ccc(NC(=S)NC2CCCC(C)C2C)cc1 (stereo not given) | 1 | 20* | . | . | . | 2
Cc1ccc(SCCNC(=S)Nc2ccc(C)c(C)c2)cc1 | -5 | 13* | -3 | 14 | -6 | 3
Cc1ccc(C)c(OCCCCn2ccnc2)c1 | -9 | -1 | -23 | -31 | 2 | .
CC(C)Cc1cc(C(=O)NCc2cccnc2)no1 | -7 | 1 | . | 18 | -10 | .
COc1ccc(C(=O)OCC(=O)c2ccc(C3CCCCC3)cc2)cc1 | -2 | 11* | 48 | -25 | 1 | 11
CCOC(=O)C1=C(COc2ccc(C)cc2)NC(=O)NC1c1cc(C)ccc1C (stereo not given) | -4 | 6 | . | -26 | 9 | .
C/C=C(/C)C(=O)O[C@@H]1c2c(ccc3ccc(=O)oc23)O[C@@H]1C(C)(C)OC(=O)/C(C)=C\C | 5 | 18* | -5 | -54 | 7 | 5
COc1ccccc1OCC(=O)Nc1ccc(CSc2ccccc2)cc1C | -3 | 18* | -4 | -29 | 0 | 3
Cc1ccc(CSc2nnc(-c3ccc4c(c3)OCO4)o2)cc1 | -8 | 15* | -32 | -28 | -5 | 2
COc1ccc(N(C)S(=O)(=O)c2cccc(C(=O)OCC(=O)Nc3sc4c(c3C#N)CCCCC4)c2)cc1 | -2 | 11* | 11 | -9 | 5 | 2
CC(C)(C)c1ccc(S(=O)(=O)N2CCCCC2)cc1 | 0 | 0 | -21 | -40 | 18 | .
Cc1ccc2nc(COc3ccc(Cl)cc3)cc(=O)n2c1 | -3 | 0 | 6 | . | . | .
c1ccc(-c2nc(CSc3nnnn3-c3ccccc3)cs2)cc1 | 1 | 7 | . | -33 | -11 | 2
COc1ccc(C(=O)NNC(=O)C(Cc2ccc(O)cc2)NC(=O)c2ccccc2NC(=O)c2ccc(OC)cc2)cc1 (stereo not given) | 5 | 12* | 22 | -27 | 6 | 4
O=C(Nc1cc(Sc2ccccn2)cc([N+](=O)[O-])c1)c1cccc(Cl)c1 | 0 | 12* | 17 | -32 | -1 | 1

Compound activity: PubChem, several laboratories
